From ChEMBL document CHEMBL1134955, “Identification and structure-activity studies of novel ultrashort-acting benzodiazepine receptor agonists” (Bioorg Med Chem Lett, 2002)

Tests used:
[1] = molecular target: GABA-A receptor; anion channel; test: Binding affinity to rat benzodiazepine receptor; type: protein-complex assay
Procedure, shortened: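 Rat BZD receptor membranes incubated with 2 nM [3H]-flunitrazepam and test ligand for 90 min at 4 °C in 50 mM Tris–HCl pH 7.4 with 150 mM NaCl. Twelve-point curves made by 3-fold serial dilution from DMSO stocks, final DMSO ≤0.4%. Nonspecific binding taken with 2'-chlorodiazepam. Filtration through GF/B, ice-cold Tris washes, scintillation counting. Triplicates, at least three runs; Ki reported in nM.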

[2] = molecular target: GABA-A receptor; anion channel (Rattus norvegicus) (UniProt O09028+P15431+P18506+P18508+P19969+P20236+P23574+P23576+P28471+P28473+P30191+P62813+P63079+P63138+Q91ZM7+Q9ES14); test: Ratio between Ki value (acid) / Ki value (ester) was determined; type: protein-complex assay
Procedure, shortened: (§1)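 Ki of the acid divided by Ki of the matching ester. Both Ki values come from [3H]-flunitrazepam displacement at rat BZD receptor membranes (2 nM radioligand, 90 min, 4 °C, Tris–HCl pH 7.4 with NaCl), with triplicate 12-point curves.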

[3] = test system: Rattus norvegicus; test: Loss of righting reflex recovery time (total) in rat was determined when treated with a dose of 30 mg/Kg; type: functional, organism-based
Procedure, shortened: (§2)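 Rats given an iv bolus in 50% PEG/25% EtOH/25% saline. Scored for time to LRR onset, initial recovery (rights itself three consecutive times) and total recovery (walks without ataxia and pulls up three times when hung from a horizontal wire), in min.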

[4] = test system: Rattus norvegicus; test: Loss of righting reflex recovery time (initial) in rat was determined when treated with a dose of 30 mg/Kg; type: functional, organism-based; procedure, shortened: as §2
[5] = Ratio between Ki (acid) / Ki (ester) was determined; procedure, shortened: as §1

Compound	Ki [1] [nM]	Ratio [2]	Recovery time [3] [min]	Recovery time [4] [min]	Ratio [5]
COC(=O)CC[C@@H]1N=C(c2ccccc2F)c2cc([N+](=O)[O-])ccc2NC1=O	7	–	–	–	–
COC(=O)CNC1N=C(c2ccccc2Cl)c2cc(Cl)ccc2NC1=O (centres undefined)	53	35	–	–	–
O=C(C[C@@H]1N=C(c2ccccc2F)c2cc(Cl)ccc2NC1=O)OCc1ccccc1	176	76	17	13	–
CN1C(=O)CN=C(c2ccccc2)c2cc(Cl)ccc21	–	–	82	5	–
COC(=O)CC[C@@H]1N=C(c2ccccc2F)c2cc(Cl)ccc2NC1=O	7	984	24	9	–
COC(=O)CCN[C@H]1N=C(c2ccccc2Cl)c2cc(Cl)ccc2NC1=O	3	130	–	–	–
O=C(CC[C@@H]1N=C(c2ccccc2)c2cc(Cl)ccc2NC1=O)OCc1ccccc1	200	–	22	15	–
O=C(C[C@H]1N=C(c2ccccc2)c2cc(Cl)ccc2NC1=O)OCc1ccccc1	100000	–	–	–	–
COC(=O)CC[C@@H]1N=C(c2ccccc2)c2cc([N+](=O)[O-])ccc2NC1=O	118	95	14	2	–
O=C(CC[C@@H]1N=C(c2ccccc2)c2cc([N+](=O)[O-])ccc2NC1=O)OCc1ccccc1	124	91	3	2	–
COC(=O)CCN[C@@H]1N=C(c2ccccc2Cl)c2cc(Cl)ccc2NC1=O	189	1	–	–	–
CCCCOC(=O)CC[C@@H]1N=C(c2ccccc2F)c2cc(Cl)ccc2NC1=O	242	17	25	15	–
O=C(CC[C@@H]1N=C(c2ccccc2F)c2cc(Cl)ccc2NC1=O)OCc1ccccc1	29	143	19	8	–
O=C(C[C@@H]1N=C(c2ccccc2)c2cc(Cl)ccc2NC1=O)OCc1ccccc1	1450	–	14	4	–
CC(C)OC(=O)CC[C@@H]1N=C(c2ccccc2F)c2cc(Cl)ccc2NC1=O	39	108	–	–	–
O=C(CC[C@@H]1N=C(c2ccccc2F)c2ccccc2NC1=O)OCc1ccccc1	163	–	–	–	–
COC(=O)CCC[C@@H]1N=C(c2ccccc2F)c2cc(Cl)ccc2NC1=O	3	186	–	–	–
COC(=O)CN[C@H]1N=C(c2ccccc2Cl)c2cc(Cl)ccc2NC1=O	23	172	–	–	–
O=C(CC[C@@H]1N=C(c2ccccc2F)c2cc(Cl)ccc2NC1=O)OCc1ccncc1	34	124	–	–	–
O=C(C[C@@H]1N=C(c2ccccc2F)c2cc(Cl)ccc2NC1=O)OCc1ccncc1	289	–	–	–	–
COC(=O)CC[C@@H]1N=C(c2ccccc2F)c2ccccc2NC1=O	92	–	–	–	–
COC(=O)CCNC1N=C(c2ccccc2Cl)c2cc(Cl)ccc2NC1=O (centres undefined)	17	17	–	–	–
COC(=O)CC[C@@H]1N=C(c2ccccc2F)c2cc(Br)ccc2NC1=O	3	431	30	22	–
COC(=O)CN[C@@H]1N=C(c2ccccc2Cl)c2cc(Cl)ccc2NC1=O	480	9	–	–	–
CCOC(=O)C[C@@H]1N=C(c2ccccc2F)c2cc(Cl)ccc2NC1=O	45	297	–	–	–
Cc1ncc2n1-c1ccc(Cl)cc1C(c1ccccc1F)=NC2 [MIDAZOLAM]	2	–	121	23	–
COC(=O)C[C@@H]1N=C(c2ccccc2F)c2cc(Cl)ccc2NC1=O	81	–	–	–	165
COC(=O)CC[C@H]1N=C(c2ccccc2F)c2cc(Cl)ccc2NC1=O	741	–	4	2	–
